Experiments:
Mu-type opioid receptor [1] = target: T1, Mu-type opioid receptor (Rattus norvegicus, UniProt P33535); experiment: Inhibitory activity against [3H]DAMGO binding to Opioid receptor mu 1 in rat brain membranes; type: cell membranes
Method in brief: (§1)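 Rat brain minus cerebellum homogenised in 0.32 M sucrose/10 mM Tris-HCl and spun. The pellet was preincubated 1 h to strip endogenous opioids. GF/B filtration, scintillation counting.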

[2] = Potency for inhibition of forskolin-stimulated cyclic AMP accumulation in SH-SY5Y cells; type: functional, cell-based; settings: Homo sapiens
Method in brief: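 SH-SY5Y cells at 85-100% confluence in 24-well plates, in serum-free F12/DMEM with 0.5 mM IBMX, protease inhibitors and DADLE δ-blocker, 10 min at 37 °C. Then 10 µM forskolin plus ligand over a concentration range, 15 min at 37 °C. Ethanol extraction, cAMP measured by commercial kit. Triplicate wells averaged, IC50 fitted.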

Mu-type opioid receptor [3] = target: T1, Mu-type opioid receptor; experiment: Binding affinity towards Opioid receptor mu 1 by displacing [3H]DAMGO in rat brain membranes.; type: cell membranes; method in brief: as §1

T1 sequence (P33535 whole entry): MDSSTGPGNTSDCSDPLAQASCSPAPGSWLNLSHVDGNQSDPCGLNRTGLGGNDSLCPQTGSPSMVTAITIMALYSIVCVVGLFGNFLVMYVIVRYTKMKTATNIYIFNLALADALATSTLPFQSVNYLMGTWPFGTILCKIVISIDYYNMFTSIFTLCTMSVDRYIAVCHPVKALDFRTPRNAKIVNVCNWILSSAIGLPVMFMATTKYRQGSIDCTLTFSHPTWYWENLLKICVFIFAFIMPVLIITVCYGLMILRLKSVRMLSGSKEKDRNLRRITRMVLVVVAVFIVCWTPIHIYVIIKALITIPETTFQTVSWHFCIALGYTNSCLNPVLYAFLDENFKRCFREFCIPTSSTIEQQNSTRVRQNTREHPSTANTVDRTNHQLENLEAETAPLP

Row | SMILES | IC50 (Mu-type opioid receptor [1]) [nM] | IC50 [2] [nM] | Ki (Mu-type opioid receptor [3]) [nM]
1 | NC(=O)[C@H](Cc1ccccc1)NC(=O)[C@H](Cc1c[nH]c2ccccc12)NC(=O)C[C@H]1CCCN1C(=O)[C@@H](N)Cc1ccc(O)cc1 | 79 | 45 | 67
2 | NC(=O)C[C@H](Cc1ccccc1)NC(=O)[C@H](Cc1c[nH]c2ccccc12)NC(=O)[C@@H]1CCCN1C(=O)[C@@H](N)Cc1ccc(O)cc1 | 80.1 |  | 79
3 | NC(=O)[C@H](Cc1ccccc1)NC(=O)[C@H](Cc1c[nH]c2ccccc12)NC(=O)C[C@@H]1CCCN1C(=O)[C@@H](N)Cc1ccc(O)cc1 | 4 | 6.53 | 2.1
4 | NC(=O)[C@H](Cc1ccccc1)NC(=O)[C@H](Cc1c[nH]c2ccccc12)NC(=O)[C@@H]1CCCN1C(=O)C[C@@H](N)Cc1ccc(O)cc1 | 990 |  | 26
5 | NC(=O)[C@H](Cc1ccccc1)NC(=O)[C@H](Cc1c[nH]c2ccccc12)NC(=O)[C@@H]1CCCN1C(=O)[C@@H](N)Cc1ccc(O)cc1 [ENDOMORPHIN-1] |  | 19.1 | 
6 | NC(=O)[C@H](Cc1ccccc1)NC(=O)C[C@H](Cc1c[nH]c2ccccc12)NC(=O)[C@@H]1CCCN1C(=O)[C@@H](N)Cc1ccc(O)cc1 | 23.3 |  | 73
7 | C[C@@H](NC(=O)[C@@H](N)Cc1ccc(O)cc1)C(=O)NCC(=O)N(C)[C@@H](Cc1ccccc1)C(=O)NCCO [DAMGO] |  | 1.1 | 

Reference: ChEMBL document CHEMBL1135467 (J Med Chem, 2002)
